# Results from ChEMBL document CHEMBL6177979, “Exploring the Phototherapeutic Applications of Mitochondria-Targeted COUPY Photocages of Antitumor Drugs” (J Med Chem, 2025).
# Active and inactive are the calls of the source. The calls are words filed in the database; no cut-off is given here.
# Key:
# [1] = Photoactivation of the compound in PBS/ACN irradiation with visible light at 530 nm 150 mW cm2 incubated for 2 hrs by RP-HPLC analysis; design: dose or concentration left out as unconfirmed; conditions: buffer
# How it was run: (§1)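 Caged compound (20 μM) with 4-dimethylaminopyridine internal standard (20 μM) in PBS/ACN 8:2 at 37 °C. First held 2 h in the dark for stability, then irradiated with a 470–750 nm LED centred at 530 nm while stirred. Release followed by RP-HPLC with formic acid/water–ACN gradients.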
# [2] = Phototoxic index, ratio of IC50 for cytotoxicity against human HeLa cells assessed as reduction in cell viability incubated for 2 hrs under dark condition by MTT assay to IC50 for photocytotoxicity in human HeLa cells assessed as reduction in cell viability irradiated with 550 nm 4 mW/cm^-2 green-yellow […] and measured after 48 hrs by MTT assay; assay type: toxicity, cell-based; conditions: read-out: Ratio IC50
# How it was run: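 Phototoxic index is dark IC50 divided by light IC50, HeLa MTT assay. Cells had 1 h compound in the dark, then 1 h dark or 550 nm LED (4 mW/cm2 pulsed, 7.2 J cm–2), then 48 h after medium change.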
# [3] = Photochemical property of compound assessed as uncaging quantum yields; assay type: physicochemical
# How it was run: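 Uncaging quantum yields derived from photon flux (DAE actinometry) together with photolysis rate parameters. Photolysis run in PBS/ACN 8:2 at 37 °C under a 530 nm-centred LED.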
# [4] = Drug localization in […] of human HeLa cells at 1 uM incubated for 30 mins by Lysotracker green dye based confocal scanning microscopic analysis; assay type: ADME, subcellular; conditions: 0.5 h
# How it was run: (§2)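 HeLa cells incubated with compound (1 μM) for 30 min at 37 °C in nonsupplemented DMEM. LysoTracker Green FM added for the last 5 min and WGA Alexa Fluor 633 for the last 20 min. Cells washed with DPBS and imaged live by confocal at 37 °C: compound excited at 561 nm (570–670 nm), LTG at 488 nm, WGA at 633 nm. Pearson's coefficient from 5 stacks, about 25 cells each.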
# [5] = Induction of ROS generation in PBS buffer assessed as increase in superoxide anion radical level by measuring increase in DHR123 fluorescence intensity at 10 uM irradiated with 505 nm 100 mW/cm2 green light for 15 mins by DHR123 probe based analysis
# [6] = tested on: HeLa; experiment: Photocytotoxicity in human HeLa cells assessed as reduction in cell viability irradiated with 550 nm 4 mW/cm^-2 green-yellow LED light for 1 hr and measured after 48 hrs in presence of 4-PBA by MTT assay; assay type: toxicity, cell-based; conditions: 49 h
# How it was run: (§3)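 HeLa or U87-MG cells seeded at 5000/well in DMEM with 10% FBS and 1% penicillin-streptomycin, grown 24 h. Compound added at 0–200 μM final (0.5% DMSO) for 1 h at 37 °C in the dark. Then 1 h dark or 550 nm pulsed LED (4 mW/cm2, 1 min on/1 min off; 7.2 J cm–2). Medium refreshed, 48 h incubation, MTT read-out. IC50 from sigmoidal dose–response curves, n = 3.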
# [7] = Drug localization in lysosome of human HeLa cells at 1 uM incubated for 30 mins by wheat germ agglutinin alexa fluor 633 probe based analysis; assay type: ADME, subcellular; conditions: 0.5 h; how it was run: as §2
# [8] = Drug localization in Endosome of human HeLa cells at 1 uM incubated for 30 mins by wheat germ agglutinin alexa fluor 633 probe based analysis; assay type: ADME, subcellular; conditions: 0.5 h; how it was run: as §2
# [9] = tested on: HeLa; experiment: Photocytotoxicity in human HeLa cells assessed as reduction in cell viability irradiated with 550 nm 4 mW/cm^-2 green-yellow LED light for 1 hr and measured after 48 hrs by MTT assay; assay type: toxicity, cell-based; conditions: 49 h; how it was run: as §3
# [10] = tested on: HeLa; experiment: Photocytotoxicity in human HeLa cells assessed as reduction in cell viability irradiated with 550 nm 4 mW/cm^-2 green-yellow LED light for 1 hr and measured after 48 hrs in presence of CLB by MTT assay; assay type: toxicity, cell-based; conditions: 49 h; how it was run: as §3
# [11] = Drug uptake in human HeLa cells assessed as increase in fluorescence intensity at 1 uM incubated for 30 mins by DAPI staining based confocal microscopic analysis; assay type: ADME, cell-based; conditions: 0.5 h
# How it was run: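 HeLa cells seeded on glass-bottom dishes in DMEM with 10% FBS. After 24 h, incubated 30 min at 37 °C with compound (1 μM) in supplemented DMEM. Washed three times with DPBS, kept in phenol red-free low-glucose DMEM, imaged live by confocal with 561 nm excitation and 570–670 nm detection.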
# [12] = tested on: HeLa; experiment: Cytotoxicity against human HeLa cells assessed as reduction in cell viability at 100 uM incubated for 2 hrs under dark condition by MTT assay; assay type: functional, cell-based; how it was run: as §3
# [13] = Photophysical property of the compound assessed as fluorescence quantum yield; assay type: physicochemical
# How it was run: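 Fluorescence quantum yield by the comparative method against cresyl violet in ethanol (ΦF 0.54). Optically matched solutions with absorbance below 0.1 at 540 nm excitation. Calculated from integrated emission, absorbance and refractive indexes.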
# [14] = Induction of singlet oxygen quantum yield under irradiation with green light 505 nm 100 mW/cm2 by; assay type: functional
# How it was run: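 Singlet oxygen quantum yield measured in air-saturated DCM (bubbled 15 min). DPBF trap at ~1.0 absorbance (50 μM); compound absorbance set to 0.06 at 505 nm. Irradiated with LED at 505 ± 35 nm, 100 mW cm–2.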
# [15] = Induction of ROS generation in PBS buffer assessed as increase in singlet oxygen by measuring increase in SOSG fluorescence intensity at 10 uM irradiated with green light 505 nm 100 mW/cm2 for 15 mins by SOSG probe based analysis; assay type: functional
# How it was run: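 Cell-free fluorogenic probe test. Compound (10 μM) in PBS with 2% DMSO plus SOSG (5 μM, singlet oxygen) or DHR123 (10 μM, superoxide), irradiated with green LED light (505 ± 35 nm, 100 mW cm–2), with the rise in probe fluorescence followed. Positive references were Rose Bengal (SOSG) and methylene blue (DHR123). Scavenger controls used sodium azide-saturated PBS (singlet oxygen) or tiron-saturated PBS (superoxide).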
# [16] = Photoactivation of the compound in PBS/ACN incubated for 2 hrs by RP-HPLC analysis; conditions: buffer; how it was run: as §1
# [17] = Drug localization in lysosome of human HeLa cells at 1 uM incubated for 30 mins by Lysotracker green dye based analysis; assay type: ADME, subcellular; conditions: 0.5 h; how it was run: as §2
# [18] = tested on: U-87 MG; experiment: Cytotoxicity against human U-87 MG cells assessed as reduction in cell viability incubated for 2 hrs under dark condition by MTT assay; assay type: functional, cell-based, U-87MG ATCC; how it was run: as §3
# [19] = Drug localization in lysosome of human HeLa cells at 1 uM incubated for 30 mins by Lysotracker green dye based confocal scanning microscopic analysis; assay type: ADME, subcellular; conditions: 0.5 h; how it was run: as §2
# [20] = Drug localization in mitochondria of human HeLa cells at 1 uM incubated for 30 mins by Mito-tracker green dye based confocal scanning microscopic analysis; assay type: ADME; conditions: 0.5 h
# How it was run: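 Cells washed with DPBS and imaged live by confocal at 37 °C with 5% CO2: compound excited at 561 nm (detection 570–670 nm), MTG at 488 nm. Colocalization coefficients from 5 stacks of about 25 cells.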
# [21] = Photocytotoxicity in human U-87 MG cells assessed as reduction in cell viability irradiated with 550 nm 4 mW/cm^-2 green-yellow LED light for […] and measured after 48 hrs by MTT assay; assay type: toxicity, cell-based, U-87MG ATCC; how it was run: as §3
# [22] = tested on: U-87 MG; experiment: Cytotoxicity against human U-87 MG cells assessed as reduction in cell viability incubated for 2 hrs under dark condition by resazurin assay; assay type: functional, cell-based; conditions: U-87MG ATCC
# [23] = Drug accumulation in human HeLa cells assessed as mitochondrial localization at 1 uM incubated for 30 mins by Hoechst 33342 staining based live cell confocal microscopic analysis; assay type: ADME; conditions: 0.5 h
# How it was run: (§4)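 Live HeLa cells (DMEM, 4.5 g/L glucose, 10% FBS, pen-strep) on glass-bottom dishes; 24 h after seeding, incubated 30 min at 37 °C with compound (1 or 2 μM) in DMEM + 10% FBS. Cells were washed three times with DPBS and imaged at 37 °C, 5% CO2 in phenol-red-free low-glucose DMEM. Excitation 561 nm, emission 570–670 nm. For co-staining, MitoTracker Green FM (0.1 μM) was co-incubated 30 min in nonsupplemented DMEM and excited at 488 nm.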
# [24] = Drug accumulation in human HeLa cells assessed as mitochondrial localization at 2 uM incubated for 30 mins by Hoechst 33342 staining based live cell confocal microscopic analysis; assay type: ADME; conditions: 0.5 h; how it was run: as §4
Structure (SMILES),Activity [1],selectivity ratio at 48 h [2],Activity [3],Activity [5],Drug uptake [11],IC50 [12],Activity [13],Activity [14],Activity [15],Activity [16],further results
CCN(CC)c1ccc2c(c1)O/C(=C(/C#N)c1cc[n+](CCC[N+](C)(C)C)cc1)C=C2C(C)OC(=O)CCCc1ccc(N(CCCl)CCCl)cc1.[Cl-].[Cl-] (stereo not drawn),Active,3.7,1.07e-05,Active,Active,41 µM,0.09,< 0.01,Active,Active,Drug uptake [4]: Active; Activity [6]: Non-toxic; Drug uptake [7]: Active; Drug uptake [8]: Active; Activity [9]: Non-toxic; Activity [10]: Non-toxic; Drug uptake [17]: Active
CCCCCC[n+]1ccc(/C(C#N)=C2/C=C(C(C)OC(=O)CCCc3ccc(N(CCCl)CCCl)cc3)c3ccc(N(CC)CC)cc3O2)cc1.[Cl-] (stereo not drawn),Active,40,1.3e-05,Active,Active,3.76 µM,0.07,< 0.01,Active,Active,Activity [6]: Non-toxic; IC50 [18]: 6.72 µM; Drug uptake [19]: Active; Drug uptake [20]: Active; IC50 at 48 h [21]: 0.12 µM; Activity [9]: Non-toxic; Activity [10]: Non-toxic; Activity [22]: Active
O=C(O)CCCc1ccc(N(CCCl)CCCl)cc1 [CHLORAMBUCIL],–,–,–,–,–,> 100 µM,–,–,–,–,–
O=C(O)CCCc1ccccc1,–,–,–,–,–,> 100 µM,–,–,–,–,–
CCCCCC[n+]1ccc(/C(C#N)=C2/C=C(C(C)OC(=O)CCCc3ccccc3)c3ccc(N(CC)CC)cc3O2)cc1.[Br-] (stereo not drawn),Active,131,3.89e-05,Active,Active,3.54 µM,0.23,0.05,Active,Active,Drug uptake [23]: Active; Drug uptake [19]: Active; Drug uptake [20]: Active
CCCCCC[n+]1ccc(/C(C#N)=C2/C=C(C)c3ccc(N(CC)CC)cc3O2)cc1,–,–,–,Active,–,–,–,–,Active,–,–
CCCCCC[n+]1ccc(/C(C#N)=C2/C=C(C(C)O)c3ccc(N(CC)CC)cc3O2)cc1.[Cl-] (stereo not drawn),–,40,–,Active,–,27.2 µM,0.26,–,Active,–,Drug uptake [24]: Active
